Consider eleven compounds from ChEMBL document CHEMBL4376857, “Discovery of Selective Inhibitors of Endoplasmic Reticulum Aminopeptidase 1” (J Med Chem, 2020).

Active and inactive are the calls of the source. The calls are words filed in the database; no cut-off is given here.

One may read the IC50 as the midpoint of a concentration-inhibition curve. One may read the Ki as a measure of affinity in units of concentration, obtained from inhibition or displacement. As a reminder, the AC50 is the concentration giving half of the maximal activity seen.

Data set [1] deals with T1, Leucyl-cystinyl aminopeptidase (Mus musculus, UniProt Q8C129).
T1 sequence (Q8C129 whole entry): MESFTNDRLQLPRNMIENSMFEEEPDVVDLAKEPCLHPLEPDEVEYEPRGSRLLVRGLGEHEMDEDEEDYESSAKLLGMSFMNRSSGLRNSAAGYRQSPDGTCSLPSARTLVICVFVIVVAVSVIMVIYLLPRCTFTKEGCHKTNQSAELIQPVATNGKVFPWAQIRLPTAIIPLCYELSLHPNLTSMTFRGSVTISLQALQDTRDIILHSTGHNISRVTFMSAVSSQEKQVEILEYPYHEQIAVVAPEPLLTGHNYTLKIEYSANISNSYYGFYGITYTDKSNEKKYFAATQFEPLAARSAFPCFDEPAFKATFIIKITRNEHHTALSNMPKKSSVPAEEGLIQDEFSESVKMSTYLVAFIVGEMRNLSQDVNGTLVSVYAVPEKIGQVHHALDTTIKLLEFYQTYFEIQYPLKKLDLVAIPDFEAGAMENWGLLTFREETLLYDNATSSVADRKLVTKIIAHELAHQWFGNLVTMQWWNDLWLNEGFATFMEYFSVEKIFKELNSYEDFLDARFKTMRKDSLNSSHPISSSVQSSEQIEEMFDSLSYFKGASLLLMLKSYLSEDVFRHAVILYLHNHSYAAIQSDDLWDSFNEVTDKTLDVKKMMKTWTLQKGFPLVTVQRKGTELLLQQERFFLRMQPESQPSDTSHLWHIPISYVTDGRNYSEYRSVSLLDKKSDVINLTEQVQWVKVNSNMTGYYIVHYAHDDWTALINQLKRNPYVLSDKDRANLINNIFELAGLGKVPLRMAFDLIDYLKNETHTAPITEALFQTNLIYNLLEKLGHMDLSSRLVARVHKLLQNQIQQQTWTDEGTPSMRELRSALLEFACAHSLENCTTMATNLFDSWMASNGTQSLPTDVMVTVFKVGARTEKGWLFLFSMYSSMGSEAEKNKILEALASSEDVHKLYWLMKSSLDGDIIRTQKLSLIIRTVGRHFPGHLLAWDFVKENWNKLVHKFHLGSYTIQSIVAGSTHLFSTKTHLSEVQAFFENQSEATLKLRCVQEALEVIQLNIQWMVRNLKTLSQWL
The data set is described as follows: Inhibition of recombinant mouse C-terminal His6-tagged IRAP expressed in baculovirus infected BTA-TN-5B1-4 insect cells using L-AMC as substrate measured after 1 hr by fluorescence assay.

The target in data set [2] is T2, Endoplasmic reticulum aminopeptidase 1 (Homo sapiens, UniProt Q9NZ08). The data set is described as follows: Inhibition of recombinant human C-terminal His6-tagged ERAP1 expressed in baculovirus infected BTA-TN-5B1-4 insect cells using L-AMC as substrate measured after 1 hr by fluorescence assay.
Data set [3] has as its target T2, Endoplasmic reticulum aminopeptidase 1. The data set is described as follows: Competitive inhibition of recombinant human C-terminal His6-tagged ERAP1 expressed in baculovirus infected BTA-TN-5B1-4 insect cells using varying levels of L-pNA as substrate incubated for 1 hr and measured for 5 to 10 mins by […] Michaelis-Menten equation analysis.
The target of data set [4] is T3, Antigen peptide transporter 1/2 (Homo sapiens) (UniProt Q03518+Q03519). The experiment in a line: Inhibition of TAP1/2 in human HeLa cells stably expressing H-2 Kb infected with vaccinia virus containing Ub-SIINFEKL epitope assessed as suppression of Ub-SIINFEKL binding to MHC1 H-2 Kb at cell surface by measuring reduction in 25D1 staining at 50 uM measured after 16 to 24 hrs by flow cytometric method. It counts as cell-based. Background: In flow cytometry, cells or beads pass a laser one at a time.

Data set [5] addresses T3, Antigen peptide transporter 1/2 (Homo sapiens). The data set is described as follows: Inhibition of TAP1/2 in human HeLa cells stably expressing H-2 Kb infected with vaccinia virus containing Ub-SIINFEKL epitope assessed as suppression of Ub-SIINFEKL binding to MHC1 H-2 Kb at cell surface by measuring reduction in 25D1 staining measured after 16 to 24 hrs by flow cytometric method. It counts as cell-based.

Data set [6] concerns the target T2, Endoplasmic reticulum aminopeptidase 1. The data set is described as follows: Competitive inhibition of recombinant human C-terminal His6-tagged ERAP1 expressed in baculovirus infected BTA-TN-5B1-4 insect cells using varying levels of LVAFKARKF as substrate measured at 2.5 mins interval for 20 mins by ABTS reagent based horseradish peroxidase-coupled Michaelis-Menten equation analysis.

Data set [7] can be described thus: Activation of recombinant human C-terminal His6-tagged ERAP1 allele 3 mutant expressed in baculovirus infected BTA-TN-5B1-4 insect cells using L-AMC as substrate measured after 1 hr by fluorescence assay.
Data set [8] has as its target T2, Endoplasmic reticulum aminopeptidase 1. The experiment in a line: Inhibition of recombinant human C-terminal His6-tagged ERAP1 expressed in baculovirus infected BTA-TN-5B1-4 insect cells using WRCYEKMALK as substrate measured after 10 mins by LC-MS analysis.
A short description of data set [9]: Activation of recombinant human C-terminal His6-tagged ERAP1 5-SNP mutant expressed in baculovirus infected BTA-TN-5B1-4 insect cells using L-AMC as substrate measured after 1 hr by fluorescence assay.
In data set [10] the target is T2, Endoplasmic reticulum aminopeptidase 1. The data set is described as follows: Activation of recombinant human C-terminal His6-tagged ERAP1 expressed in baculovirus infected BTA-TN-5B1-4 insect cells assessed as increase in Vmax/[…] ratio using varying levels of L-pNA as substrate incubated for 1 hr and measured for 5 to 10 mins by […] Michaelis-Menten equation analysis relative to control. Summed up:
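ERAP1 initial rates measured under steady-state conditions with the chromogenic substrate leucine p-nitroanilide (L-pNA), allowing a wide substrate range, across several compound concentrations. Rate-versus-substrate curves were fit to an allosteric Michaelis-Menten equation with a Hill coefficient to give V_max and K_half at each compound level. Activity was expressed as V_max/K_half relative to no-compound control.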

For data set [11] the target is unchanged. The data set is described as follows: Activation of recombinant human C-terminal His6-tagged ERAP1 expressed in baculovirus infected BTA-TN-5B1-4 insect cells using L-AMC as substrate measured after 1 hr by fluorescence assay.
Data set [12] has the same target. The data set is described as follows: Inhibition of ERAP1 in human HeLa cells stably expressing H-2 Kb infected with vaccinia virus containing ss-LEQLE-SIINFEKL epitope assessed as suppression of ss-LEQLE-SIINFEKL binding to MHC1 H-2 Kb at cell surface by measuring reduction in 25D1 staining measured after 16 to 24 hrs by flow cytometric method. It counts as cell-based.

For data set [13] the target is unchanged. The experiment in a line: Activation of recombinant human C-terminal His6-tagged ERAP1 expressed in baculovirus infected BTA-TN-5B1-4 insect cells at 10.7 uM using L-AMC as substrate measured after 1 hr by fluorescence assay relative to control.
A short description of data set [14]: Activation of recombinant human C-terminal His6-tagged ERAP1 allele 2 mutant expressed in baculovirus infected BTA-TN-5B1-4 insect cells using L-AMC as substrate measured after 1 hr by fluorescence assay.

T2 sequence (Q9NZ08 whole entry): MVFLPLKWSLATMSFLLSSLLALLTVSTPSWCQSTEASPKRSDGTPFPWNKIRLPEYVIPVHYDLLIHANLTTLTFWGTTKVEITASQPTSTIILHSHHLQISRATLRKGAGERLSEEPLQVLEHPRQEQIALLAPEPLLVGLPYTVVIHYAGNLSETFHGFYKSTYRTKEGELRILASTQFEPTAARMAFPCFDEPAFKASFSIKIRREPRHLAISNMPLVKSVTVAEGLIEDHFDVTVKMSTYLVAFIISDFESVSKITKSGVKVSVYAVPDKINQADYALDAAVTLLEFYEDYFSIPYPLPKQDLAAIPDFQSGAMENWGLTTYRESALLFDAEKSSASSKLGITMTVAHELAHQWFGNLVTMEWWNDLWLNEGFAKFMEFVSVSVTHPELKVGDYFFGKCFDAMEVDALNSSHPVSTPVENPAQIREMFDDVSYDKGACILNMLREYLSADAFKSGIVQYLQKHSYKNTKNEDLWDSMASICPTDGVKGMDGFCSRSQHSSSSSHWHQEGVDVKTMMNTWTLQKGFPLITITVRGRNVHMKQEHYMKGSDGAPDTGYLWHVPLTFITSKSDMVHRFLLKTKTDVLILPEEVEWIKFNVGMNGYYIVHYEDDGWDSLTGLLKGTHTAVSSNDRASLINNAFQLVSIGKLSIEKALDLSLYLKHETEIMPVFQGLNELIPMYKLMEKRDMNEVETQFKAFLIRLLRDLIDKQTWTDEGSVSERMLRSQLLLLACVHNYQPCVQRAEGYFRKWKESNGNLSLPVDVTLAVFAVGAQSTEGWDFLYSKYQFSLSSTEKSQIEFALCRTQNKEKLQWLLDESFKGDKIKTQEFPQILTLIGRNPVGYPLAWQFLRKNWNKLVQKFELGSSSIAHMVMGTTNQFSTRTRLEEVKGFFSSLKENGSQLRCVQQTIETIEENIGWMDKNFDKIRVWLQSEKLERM

With `O=C(O)c1ccc(Cl)c(S(=O)(=O)Nc2cc(C(F)(F)F)ccc2N2CCCCC2)c1`, the concentration for half-maximal inhibition (IC50) in [1] was > 200 µM.

With `COc1ccc(C(=O)O)cc1S(=O)(=O)Nc1cc(F)ccc1N1CCCCC1`, in data set [1], the IC50 is > 200 µM.

`N=C(NCCc1c[nH]c2ccccc12)NS(=O)(=O)c1cc(F)ccc1F`: in [2], the IC50 is 9.2 µM. In addition, the Ki in [3] was 51.7 µM. In addition, the inhibition entry in [4] was “Active”.

Consider `O=C(O)c1ccc(Br)c(S(=O)(=O)Nc2cc(C(F)(F)F)ccc2N2CCCCC2)c1`, for which the IC50 in data set [1] is > 200 µM.

Take `COc1ccc(C(=O)O)cc1S(=O)(=O)Nc1cc(C(F)(F)F)ccc1N1CCN(C)CC1`: the IC50 in data set [1] was > 200 µM.

In the case of `COc1ccc(C(=O)O)cc1S(=O)(=O)Nc1ccccc1N1CCCCC1`, in data set [1], the 50% inhibitory concentration (IC50) was > 200 µM.

As to `COC(=O)c1ccc(OC)c(S(=O)(=O)Nc2cc(C(F)(F)F)ccc2N2CCCCC2)c1`, the inhibition entry in data set [5] was “Active”. Further, the IC50 in data set [1] was > 200 µM.

With `O=C(O)c1cccc(S(=O)(=O)Nc2cc(C(F)(F)F)ccc2N2CCCCC2)c1`, the IC50 in data set [1] was > 200 µM.

In the case of `COc1ccc(C(=O)O)cc1S(=O)(=O)Nc1cc(C(F)(F)F)ccc1N1CCCCC1`, the Ki in data set [6] is 3.8 µM. In addition, the AC50 in data set [7] amounted to 3.1 µM; in data set [9], 2.7 µM; in data set [11] it was 4.1 µM; in data set [14], 0.88 µM. Further, the values for the IC50 in data set [8] and in data set [12] were 5.3 µM and 1 µM, respectively. Further, the fold change (FC) in [10] is < 1.8. For the same compound, the Activity in data set [13] is > 40%. Besides, in [4], the inhibition entry is “inactive”. The “inhibition (INH)” value in [1] (mouse, 1 h) was “Not Active”.

Turning to `COc1ccc(C(=O)O)cc1S(=O)(=O)Nc1cc(C)ccc1N1CCCCC1`, in [1], the concentration for half-maximal inhibition (IC50) is > 200 µM.

With `CC(C)C[C@H](N)CS`, in data set [4], the inhibition entry was “inactive”.
